Jurkat NFkB inh – lowers PMA/ionomycin-induced NF-kB signal in Jurkat cells | PMA/ionomycin-induced NF-kB luciferase reporter, luminescence | 330,000 tested, 0.53% active | AID 435003 | inhibition, % at 4 µM; in the data active = inhibition above about 50%
NR2E3 ag-1 – agonists of human nuclear receptor NR2E3; AID 2300; inhibition of corepressor binding, % at 4.78 µM; Q9Y5X4; 320,000 tested, 0.12% active; GST-NR2E3/biotin-RetCOR TR-FRET, 1536-well;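 active = percent inhibition above the cutoff of mean plus 3 SD of all tested compounds, set per screening campaign, cut at about 20% in these data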
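Material: NR2E3–RetCOR corepressor complex / Incubation: Compound–protein incubation for 5 h at 4 °C / Dosing: compound at 4.8 µM, single dose / Detection: time-resolved FRET / Benchmarks: high control biotin, low control 0.6% DMSO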
GalR3 antagonist – human GalR3 antagonism; O60755; HEK293 GalR3-CNG cAMP membrane potential fluorescence; galR3 body fused to GalR1 C-terminus; inhibition, % at 3 µM; 360,000 tested, 0.44% active;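 active = inhibition above the screen-wide average plus 3 SD, cut at about 13% in these data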;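 note: forskolin and galanin both at EC90 stimulate the cells; cAMP rise reported by CNG channel membrane potential dye signal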
Target sequence (O60755 1-299 limits assumed): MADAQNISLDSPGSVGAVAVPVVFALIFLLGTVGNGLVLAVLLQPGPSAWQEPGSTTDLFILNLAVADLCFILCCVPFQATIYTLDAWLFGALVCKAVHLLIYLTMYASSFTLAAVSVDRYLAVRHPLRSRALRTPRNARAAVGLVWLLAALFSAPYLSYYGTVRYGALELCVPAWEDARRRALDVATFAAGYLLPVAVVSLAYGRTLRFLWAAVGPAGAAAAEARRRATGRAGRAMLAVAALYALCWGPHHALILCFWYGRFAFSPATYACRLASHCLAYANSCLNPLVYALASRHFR
Gli-Sufu antag – blocks Gli-Sufu signaling in a luciferase reporter; Sufu-KO-LIGHT fibroblasts, Gli luciferase reporter luminescence; inhibition, % at 5 µM; 340,000 tested, 0.74% active; AID 588413;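 active = inhibition above about 55%, limit read from the data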
697 NFkB inh – inhibitors of the PMA/ionomycin-induced NF-kB reporter in 697 B cells | 330,000 tested, 0.33% active | 697 B-cell NF-kB luciferase reporter, 16 h | inhibition, % at 4 µM; in the data active = inhibition above about 35%
NR2E3 ag-2 – activates human NR2E3 receptor | 360,000 tested, 0.35% active | inhibition of corepressor binding, % at 3.98 µM | AID 602229 | CHO-S Gal4-NCOR/VP16-NR2E3 two-hybrid, luciferase;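 active = inhibition above the mean of all tested compounds plus 3 SD, cut at about 70% in these data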;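 note: higher means lower luciferase signal from less NR2E3 corepressor binding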
GalR3 antag conf – GalR3 (human) antagonism, confirmation. shares compounds with GalR3 antagonist. HEK293 GalR3 CNG cAMP biosensor, membrane potential fluorescence; galR3 fused to GalR1 carboxy tail; challenged with forskolin and galanin at EC90. inhibition, % at 3 µM. 1,600 tested, 59% active;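 active = inhibition above the primary screen's cutoff, the mean inhibition of all screened compounds plus 3 SD, cut at about 13% in these data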
CNG parental – parental cell agonism counter-screen for GalR3 antagonists. activation, % at 3 µM. HEK293-CNG parental cells, cAMP membrane potential fluorescence; normalised: DMSO wells 0%, forskolin wells 100%. 1,600 tested, 10% active. shares compounds with GalR3 antagonist; in the data active = activation above about 1.3%
Numbers stand for hits; n = inactive; x = no result given. Hits are enriched below; roughly 1.8% of the tested compounds scored in any of these assays.

SMILES | Jurkat NFkB inh | NR2E3 ag-1 | GalR3 antagonist | Gli-Sufu antag | 697 NFkB inh | NR2E3 ag-2 | GalR3 antag conf | CNG parental
CC(C)[C@H](N)c1nnc(SCc2ccc(Cl)cc2)o1 | n | n | n | n | n | n | x | x
Cc1cc(C)cc(NC(=S)N2CCN(c3ncc(C(F)(F)F)cc3Cl)CC2)c1 | n | n | n | n | n | n | x | x
COc1ccc(-c2oc3ccc(N4CCOCC4)cc3c2C#CCO)cc1 | n | n | 57 | n | n | n | 30 | n
COC(=O)C1=C(C)N(Cc2ccc(C(F)(F)F)cc2)C(=NCc2ccc3c(c2)OCO3)NC1c1cccc(Cl)c1 (stereo not drawn) | x | x | n | x | x | x | x | x
COc1ccc(-c2cc(-c3n[nH]c(=S)n3-c3ccccc3OC)[nH]n2)cc1 | n | n | 22.1 | n | n | n | 16.9 | n
Nc1[nH]n2c(=O)c3c(nc2c1N=Nc1ccccc1)CCCC3 | n | n | 61 | n | n | n | 28 | n
CCCCCCC12C(=Cc3cc4c(cc31)OCCO4)c1cc(OC)c(OC)cc1C(CC(=O)NCc1ccccc1)N2C(=O)OC (stereo not drawn) | x | x | n | x | x | x | x | x
COc1cc2c(cc1OC)-c1cc(Nc3ccccc3)nc(=O)n1CC2 | n | n | 44.1 | n | n | n | 57.3 | n
O=C(COc1cc(Cl)c(Cl)cc1Cl)Nc1ccncc1 | n | n | 13 | n | n | n | n | n
COc1cc([N+](=O)[O-])cc(/C=N/NC(=O)c2cccnc2)c1O | n | n | 54 | n | n | n | n | n
CCOC(=O)c1cccc(NC(=O)c2cccs2)c1 | n | n | n | n | n | n | x | x
CCCOc1cccc(C2C(C(=O)c3ccc(C)o3)=C(O)C(=O)N2c2nc(C)c(C(C)=O)s2)c1 (stereo not drawn) | n | n | 27.8 | n | n | n | 13.3 | n
COc1ccc(Nc2cc3n(c(=O)n2)CCc2cc(OC)c(OC)cc2-3)c(C)c1 | n | n | 39.5 | n | n | n | 71.9 | n
Cc1ccc(NC(=O)Nn2cnnc2)cc1Cl | n | n | n | n | n | n | x | x
Cn1c(CN2CCCCC2)nc2cc(NC(=O)c3cccc(Br)c3)ccc21 | n | n | 18 | n | n | n | 38 | n
CC1CCN(CCCNC(=O)c2cn(C)c3ccc(S(=O)(=O)N4CCCC4)cc3c2=O)CC1 | n | n | 15 | n | n | n | n | n
COCCNC(=O)c1cc(-c2cccc(OC)c2)on1 | n | n | n | n | n | n | x | x
COc1ccccc1OCc1ccc(C(=O)OCC2CCCO2)o1 (stereo not drawn) | n | n | 14.6 | n | n | n | n | n
CCCCCCCC[n+]1cccc2c3ccccc3ccc21 | n | n | 64.9 | 90.5 | n | n | 54.1 | 3.1
CC(C)(C)OC(=O)NCCCCCc1nnc(SCC(=O)Nc2cccc(Cl)c2)o1 | n | n | 17 | n | n | n | 77 | n
COc1ccc(CNC(=O)[C@@H](C)NC(=O)[C@@H]2Cc3ccccc3CN2)cc1 | n | n | 20 | n | n | n | n | n
C=CCn1c(SCC(=O)NCCO)nc2sc(C)c(C)c2c1=O | n | n | n | n | n | n | x | x
CC(=O)c1cccc(NC(=O)N2CCCCCC2)c1 | n | n | n | n | n | n | x | x
O=C(c1cccc(S(=O)(=O)Nc2ccccc2F)c1)N1CCN(c2ccccc2F)CC1 | n | n | n | n | n | n | x | x
CC(=O)Nc1ccc(S(=O)(=O)Oc2ccc(N3C(=O)C4CCCCC4C3=O)cc2)cc1 (stereo not drawn) | n | n | 42 | n | n | n | 39 | n
SMILES | Jurkat NFkB inh | NR2E3 ag-1 | GalR3 antagonist | Gli-Sufu antag | 697 NFkB inh | NR2E3 ag-2 | GalR3 antag conf | CNG parental
COC(=O)[C@]12C[C@H](CC(=O)NCc3ccc(OC)c(OC)c3)C(=O)N(Cc3ccc4c(c3)OCO4)C1=C[C@H](COCc1ccccc1)O[C@@H]2C | x | x | n | x | x | x | x | x
CCN(CC)S(=O)(=O)c1ccc(NC(=O)c2ccc(N(C)S(C)(=O)=O)cc2)cc1 | n | n | 103 | n | n | n | 104 | n
COc1ccc(NS(=O)(=O)c2ccc(NC(=O)c3ccc(N(C)S(C)(=O)=O)cc3)cc2)c(OC)c1 | n | n | 99 | n | n | n | 107 | n
COCOc1ccc(/C=C/C(=O)c2c(OCOC)cc(OCOC)c(CC=C(C)C)c2O)cc1OCOC | n | n | x | n | n | n | x | x
Cc1ccc(S(=O)(=O)N2CCCc3nc(-c4ccc(F)cc4)ccc32)cc1 | x | x | n | x | x | x | x | x
COc1cc(-c2cnc3c(NC=O)cc(-c4ccccc4Cl)cn23)cc(OC)c1OC | x | x | 19 | x | x | n | 26 | 1.6
C=C1CC[C@@H]2[C@](C)(CO)[C@H](O)CC[C@@]2(C)[C@@H]1C/C=C1/C(=O)OCC1O (stereo partly drawn) | x | x | n | n | x | n | x | x
Cc1[nH]nc2c1C(c1cccc(C(F)(F)F)c1)NC2=O (stereo not drawn) | x | x | n | x | x | x | x | x
Cc1cc(-c2ccc(C(C)C)c(S(=O)(=O)Nc3ccccn3)c2)on1 | n | n | n | n | n | n | x | x
CCc1ccc([C@@H]2CC=C(C(=O)O)[C@H](c3ccccc3)N2S(=O)(=O)c2ccc(C)cc2)cc1 | n | n | n | n | n | n | x | x
CCOc1cccc(C2C(C(=O)c3ccc(C)o3)=C(O)C(=O)N2c2nnc(C)s2)c1 (stereo not drawn) | x | x | n | n | x | n | x | x
CC(CCN1CCN(c2ccc(F)cc2)CC1)c1ccccc1 (stereo not drawn) | n | n | n | n | n | n | x | x
CCOc1cccc(C2C(C(=O)c3ccco3)=C(O)C(=O)N2c2nnc(C)s2)c1 (stereo not drawn) | n | n | 21.6 | n | n | n | n | n
COCCCNC(=O)c1cc2cc(Br)ccc2oc1=O | n | n | 34 | n | n | n | n | n
COc1ccc2c(c1)C1C=CCC1C(c1cc3c(cc1Br)OCO3)N2 (stereo not drawn) | n | n | n | n | n | n | x | x
CN(CCCNC(=O)c1cn(C)c2ccc(S(=O)(=O)N(C)C)cc2c1=O)c1ccccc1 | n | n | 20 | n | n | n | n | n
